Assay results gathered from unrelated publications.
Protocols differ between the studies behind these lines. In brackets after ≈: the same amount, converted by molar mass.

| SMILES | target or system | test | test system | conditions | measurement | value |
| --- | --- | --- | --- | --- | --- | --- |
| Cc1ccnc2c1NC(=O)c1cccnc1N2C1CC1 | Human immunodeficiency virus 1 | viral replication, inhibitor | human PBMC | clinical isolate | IC90 | 0.227 µM |
| COC(=O)c1cc(-c2cccc(NC(=S)Nc3cccc(Br)c3)c2)on1 | Mycolicibacterium fortuitum | microbial growth, broth dilution | ATCC6841 | 48 h | MIC | > 64 µg/mL |
| CC(C(=O)N1CCCCC1)c1cccc(C(OC(=O)N2CCCCC2)c2ccccc2)c1 (stereo not shown) | CCRF-CEM | cell growth or viability |  | 72 h | IC50 | 13 µM |
| Nc1nc2c(ncn2COCCO)c(=O)[nH]1 | Cowpox virus | microbial growth |  |  | MIC50 | 250 µM (≈ 56.3 µg/mL) |
| COC(=O)c1cc(-c2cccc(NC(=S)Nc3ccc(C#N)cc3)c2)on1 | Mycolicibacterium fortuitum | microbial growth, broth dilution | ATCC6841 | 48 h | MIC | 64 µg/mL |
| CO[C@H]1/C=C/O[C@@]2(C)Oc3c(C)c(O)c4c(O)c(c(/C=N/N5CCN(C)CC5)c(O)c4c3C2=O)NC(=O)/C(C)=C\C=C\[C@H](C)[C@H](O)[C@@H](C)[C@@H](O)[C@@H](C)[C@H](OC(C)=O)[C@@H]1C | Mycobacterium marinum | microbial growth |  | 5 days | MIC | < 0.78 µM |
| [H]/N=C(/N)N[C@H]1[C@H](O)[C@@H](O)[C@H](O[C@@H]2O[C@@H](C)[C@](O)(C=O)[C@H]2O[C@@H]2O[C@@H](CO)[C@H](O)[C@@H](O)[C@@H]2NC)[C@@H](N/C(N)=N\[H])[C@@H]1O | Mycolicibacterium fortuitum | microbial growth | ATCC6841 |  | MIC | 50 µg/mL |
| N.N.[Cl][Pt][Cl] | PK-59 | cell growth or viability, MTT |  | 24 h | IC50 | 2.66 µM |
| COC(=O)c1cc(-c2cccc(NC(=S)Nc3ccccc3Cl)c2)on1 | Mycolicibacterium fortuitum | microbial growth, broth dilution | ATCC6841 | 48 h | MIC | > 64 µg/mL |
| COc1ccc(C=NNC(=S)Nc2ccc(C#N)cc2)cc1 | CCRF-CEM | cell growth or viability |  | 72 h | IC50 | > 200 µg/mL |
| COC(=O)c1cc(-c2cccc(NC(=O)Nc3ccccc3F)c2)on1 | Mycolicibacterium fortuitum | microbial growth, broth dilution | ATCC6841 | 48 h | MIC | > 64 µg/mL |
| CC(C(=O)N1CCCC1)c1cccc(C(OC(=O)N2CCCC2)c2ccccc2)c1 (stereo not shown) | CCRF-CEM | cell growth or viability |  | 72 h | IC50 | 42 µM |
| CO[C@H]1/C=C/O[C@@]2(C)Oc3c(C)c(O)c4c(O)c(c(/C=N/N5CCN(C)CC5)c(O)c4c3C2=O)NC(=O)/C(C)=C\C=C\[C@H](C)[C@H](O)[C@@H](C)[C@@H](O)[C@@H](C)[C@H](OC(C)=O)[C@@H]1C | Mycolicibacterium fortuitum | microbial growth | ATCC6841 |  | MIC | 3.1 to 6.2 µg/mL |
| COC(=O)c1cc(-c2cccc(NC(=O)Nc3cc(Cl)ccc3Cl)c2)on1 | Mycolicibacterium fortuitum | microbial growth, broth dilution | ATCC6841 | 48 h | MIC | > 64 µg/mL |
| Nc1nc(O)c2ncn(COC(CO)CO)c2n1 | Cowpox virus | microbial growth |  |  | MIC50 | > 100 µM |
| COC(=O)c1cc(-c2cccc(NC(=O)Nc3ccccc3)c2)on1 | Mycolicibacterium fortuitum | microbial growth, broth dilution | ATCC6841 | 48 h | MIC | > 64 µg/mL |
| CCOC(=O)c1c(CSc2ccccc2)n(C)c2cc(Br)c(O)c(CN(C)C)c12 | Cowpox virus | microbial growth |  |  | MIC50 | > 37 µM |
| N#Cc1ccc(NC(=S)NN=Cc2ccc(O)cc2)cc1 | CCRF-CEM | cell growth or viability |  | 72 h | IC50 | 107 µg/mL |
| N.N.[Cl][Pt][Cl] | 184B5 | cell growth or viability |  |  | IC50 | 5.73 µM |
